Measured values published in article PMC2806602 (The Journal of neuroscience : the official journal of the …, 2009).
Numbering of substitutions follows the chain as printed. “Also recorded” adds a separate entry of the source.

Legend:
GluRδ2^Wt [1] = biological target: T1, GluRδ2^Wt (Rattus norvegicus, UniProt Q63226); details: ref Naur et al., 2007; cited from earlier work
T1 sequence (Q63226 24-1007): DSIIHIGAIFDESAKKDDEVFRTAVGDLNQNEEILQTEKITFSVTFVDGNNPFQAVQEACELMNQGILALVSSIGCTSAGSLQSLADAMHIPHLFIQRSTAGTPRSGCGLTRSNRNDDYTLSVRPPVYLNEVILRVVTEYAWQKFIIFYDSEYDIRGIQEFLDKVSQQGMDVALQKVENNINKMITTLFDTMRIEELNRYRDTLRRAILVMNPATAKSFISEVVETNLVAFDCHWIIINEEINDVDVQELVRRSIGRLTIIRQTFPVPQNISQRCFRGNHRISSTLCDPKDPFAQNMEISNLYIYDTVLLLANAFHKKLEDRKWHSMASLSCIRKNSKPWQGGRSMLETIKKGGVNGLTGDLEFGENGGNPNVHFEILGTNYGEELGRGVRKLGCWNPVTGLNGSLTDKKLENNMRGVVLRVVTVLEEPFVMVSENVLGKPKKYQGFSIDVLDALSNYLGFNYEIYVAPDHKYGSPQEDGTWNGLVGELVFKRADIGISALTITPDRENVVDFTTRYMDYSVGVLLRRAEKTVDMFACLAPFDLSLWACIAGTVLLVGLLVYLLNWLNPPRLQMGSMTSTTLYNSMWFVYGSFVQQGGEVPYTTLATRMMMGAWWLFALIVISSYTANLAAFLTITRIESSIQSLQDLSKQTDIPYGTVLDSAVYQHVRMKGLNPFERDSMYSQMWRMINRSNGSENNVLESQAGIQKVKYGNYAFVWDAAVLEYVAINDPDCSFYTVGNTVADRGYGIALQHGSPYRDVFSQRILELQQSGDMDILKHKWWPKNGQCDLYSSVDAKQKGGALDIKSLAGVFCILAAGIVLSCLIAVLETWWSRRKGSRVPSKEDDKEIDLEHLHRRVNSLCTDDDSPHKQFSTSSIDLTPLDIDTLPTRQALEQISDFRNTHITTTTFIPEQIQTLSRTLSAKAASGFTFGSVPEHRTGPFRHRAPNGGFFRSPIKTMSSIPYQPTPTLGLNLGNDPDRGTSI

GluRδ2^Lc D742A = biological target: T2, GluRδ2^Lc D742A (Rattus norvegicus, UniProt Q63226, A654T/D742A); assay: Two-electrode voltage-clamp recordings in Xenopus oocytes, GluRδ2^Lc D742A; type: cell-based; details: 3 mM Ca^2+; baseline spontaneously active current; ± SEM
T2 sequence (Q63226 24-1007 A654T/D742A): T1 sequence (Q63226 24-1007) with A631T, D719A
In short: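 Oocytes expressing the Lc mutant were kept in 25 μM NASP to prevent cytotoxicity. Two-electrode voltage clamp at −40 mV and 23°C, 24–72 h after cRNA injection. Bath: 90 mM NaCl, 3 mM KCl, 0.5 mM BaCl2, 10 mM HEPES, pH 7.6. Choline or NMDG chloride balanced Cl− and osmolarity. Values are fold increase over the Ca2+-free spontaneously active baseline on applying 3 mM Ca2+, given as mean ± SEM over oocytes.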

GluRδ2^Wt [2] = biological target: T1, GluRδ2^Wt; assay: Two-electrode voltage-clamp recordings in Xenopus oocytes expressing GluRδ2^Wt; type: cell-based
In short: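 Oocytes injected with wild-type receptor cRNA the day after excision and collagenase treatment. Two-electrode voltage clamp at −40 mV and 23°C, 24–72 h post-injection. Bath: 90 mM NaCl, 3 mM KCl, 0.5 mM BaCl2, 10 mM HEPES, pH 7.6. Ba2+ was replaced by 0.5 mM Mg2+, Zn2+, Mn2+, Sr2+ or Ca2+, or Ca2+ was raised stepwise. Choline or NMDG chloride kept osmolarity and Cl− constant. Baseline was current without Ca2+.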

| Ca^2+ potentiation (relative to baseline) (GluRδ2^Lc D742A) [fold] | effect of divalent cation on currents at GluRδ2^Wt (GluRδ2^Wt [2]; 0.5 mM Ba^2+ exchanged with 0.5 mM of the divalent cation) | SMILES | activation of currents at recombinant GluRδ2^Wt by D-serine (GluRδ2^Wt [1]) | effect of extracellular Ca^2+ on baseline currents at GluRδ2^Wt (GluRδ2^Wt [2]; increasing concentrations of Ca^2+) |
| --- | --- | --- | --- | --- |
|  |  | N[C@H](CO)C(=O)O [D-serine] | fails to activate currents |  |
| 3.5 ± 0.11 | no changes were observed | [Ca+2] [Ca^2+, calcium] |  | insensitive; also recorded: did not induce current |
